High-throughput results (PubChem)
Only some compounds are listed: those with a hit (about 1.9% of all), similar ones and a draw of the others.
CHRM4 agonist: human M4 muscarinic receptor agonists, primary screen, CHO-K1 cells, Fluo-8 calcium fluorescence; CHO-K1 hM4/Gqi5; vehicle 0%, full acetylcholine response 100%; AID 624127, 2012; activation, % at 3 µM; Muscarinic acetylcholine receptor M4 (Homo sapiens), P08173; 360,000 compounds, 0.14% hits;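 active = activation above the run mean over all test wells plus 3 SD, cut at about 32% in these data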;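 also: peak over basal fluorescence ratio per well then scaled between controls; 0% = DMSO wells and 100% = acetylcholine at EC100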
CHRM5 antagonist: human M5 muscarinic receptor antagonists, primary screen, CHO cells, Fluo-8 calcium fluorescence. 360,000 compounds, 0.59% hits. Muscarinic acetylcholine receptor M5 (Homo sapiens), P08912. inhibition, % at 3 µM. CHO-hM5 cells, ACh EC80;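 active = inhibition above a per-plate cutoff, the mean of that plate's test compounds plus 3 SD, cut at about 27% in these data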;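 also: 0% = acetylcholine EC80 with DMSO and 100% = DMSO without agonist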
Target sequence (P08912 whole entry, looked up): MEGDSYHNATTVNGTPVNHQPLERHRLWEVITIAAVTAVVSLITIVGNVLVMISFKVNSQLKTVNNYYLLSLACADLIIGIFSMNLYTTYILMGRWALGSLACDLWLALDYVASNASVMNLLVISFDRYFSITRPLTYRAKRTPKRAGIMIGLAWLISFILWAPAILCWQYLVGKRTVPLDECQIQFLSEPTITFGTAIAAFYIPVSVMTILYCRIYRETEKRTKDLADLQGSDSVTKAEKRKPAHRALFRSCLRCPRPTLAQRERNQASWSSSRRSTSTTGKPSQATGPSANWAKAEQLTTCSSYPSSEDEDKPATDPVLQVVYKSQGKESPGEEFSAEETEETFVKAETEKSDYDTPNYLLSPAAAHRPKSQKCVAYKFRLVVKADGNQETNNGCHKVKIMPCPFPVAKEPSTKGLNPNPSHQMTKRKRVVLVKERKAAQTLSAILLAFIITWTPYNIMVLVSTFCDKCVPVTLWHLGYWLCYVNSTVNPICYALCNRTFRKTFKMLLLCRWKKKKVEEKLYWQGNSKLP
CHRM4 antagonist: human M4 muscarinic receptor antagonists, primary screen, CHO cells, Fluo-8 calcium fluorescence | Muscarinic acetylcholine receptor M4 (Homo sapiens), P08173 | CHO-hM4 cells, ACh EC80 | inhibition, % at 3 µM | 360,000 compounds, 0.73% hits | AID 624125, 2012;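 active = inhibition above its plate's cutoff, the mean inhibition of sample wells plus 3 SD, cut at about 27% in these data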;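 also: 0% = acetylcholine EC80 with DMSO and 100% = DMSO without agonist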
CHRM4 PAM: human M4 muscarinic receptor positive allosteric modulators, primary screen, CHO-K1 cells, Fluo-8 calcium fluorescence; 360,000 compounds, 0.4% hits; AID 624126, 2012; activation, % at 3 µM; Muscarinic acetylcholine receptor M4 (Homo sapiens), P08173; CHO-K1 hM4/Gqi5, ACh EC20; 0% = ACh EC20, 100% = maximal ACh;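 active = activation above its plate's cutoff, the mean activation of sample wells plus 3 SD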
CHRM5 PAM: human M5 muscarinic receptor positive allosteric modulators, primary screen, CHO-K1 cells, Fluo-8 calcium fluorescence. Muscarinic acetylcholine receptor M5 (Homo sapiens), P08912. CHO-K1 hM5, ACh EC20 PAM; 0% = ACh EC20, 100% = ACh EC100. activation, % at 3 µM. 360,000 compounds, 0.3% hits. AID 624038, 2012;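 active = activation above the run cutoff, the mean activation of all test compounds plus 3 SD, cut at about 18% in these data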
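System – CHO-K1 hM5 cells · Compound – 3 µM, single dose · Incubation – compound preincubation 140 s before EC20 acetylcholine addition · Technique – Fluo-8 calcium fluorescence · Measure – Max/basal fluorescence ratio as % of EC20–EC100 ACh window · Benchmarks – low control EC20 acetylcholine (0%), high control EC100 acetylcholine (100%) · Replication – singlicate, one well per test compound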
M5 ag: human M5 muscarinic receptor agonists, primary screen, CHO-K1 cells, Fluo-8 calcium fluorescence; Muscarinic acetylcholine receptor M5 (Homo sapiens), P08912; CHO-K1 hM5 cells; 0% DMSO wells, 100% maximal acetylcholine response; activation, % at 3 µM; 360,000 compounds, 0.19% hits; AID 624037, 2012;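 active = activation above the run's mean over test compounds plus 3 SD, cut at about 23% in these data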;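 also: signal is peak over basal fluorescence ratio across the kinetic read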
Starred values were filed as active, the others as inactive.

SMILES	CHRM4 agonist	CHRM5 antagonist	CHRM4 antagonist	CHRM4 PAM	CHRM5 PAM	M5 ag
COC(=O)[C@]1(C)CCC[C@@]2(C)C3CC[C@]4(OC(C)=O)C[C@@]3(CCC21)CC4=O (stereo partly specified)	9.9	14.9	5.5	-0.2	-25.4	-1.3
O=C(Nc1nc(-c2ccc3ccccc3c2)cs1)c1ccc(N2C(=O)CCC2=O)cc1	0.7	1.4	1.5	0.9	2.0	2.2
CC(C)CNC(=O)C1(C)CCCCCN1C(=O)c1csnn1 (stereo unspecified)	0.7	3.9	-18.1	18.8*	1.7	-0.2
CCN(CC)CCC(O)(c1ccccc1)C1CCCCC1 (stereo unspecified)	0.2	89.5*	84.6*	-16.0	-32.6	-22.4
CCOC(=O)N1CCN(C(=O)c2cc(C)no2)CC1	1.2	-0.2	-9.1	7.3	2.5	2.2
CN1CCN(C(c2ccccc2)c2ccc(Cl)cc2)CC1 (stereo unspecified)	4.6	21.0	24.0	-17.2	-19.0	-0.3
O=C(O)CCn1ccc2cc(S(=O)(=O)N3CCCCCC3)ccc21	-0.1	-9.8	-3.5	4.0	19.0*	-1.0
CCCC(=O)Nc1c(-c2ccccc2Cl)c(=O)c2ccccc2n1C	1.4	-0.3	-6.8	4.1	-1.1	-1.7
CN(C)c1ccc(/C=C/c2ccc3ccccc3[n+]2C)cc1	0.7	13.6	-0.1	7.3	-4.9	-0.5
O=C(Nc1ccnn1C1CCN(C/C=C/c2ccccc2)CC1)c1cccc(F)c1	6.1	-3.7	6.4	-4.8	2.1	-5.4
CC(C)Cn1c(N)c(C(=O)COC(=O)Cc2cccs2)c(=O)n(C)c1=O	13.8	31.9*	19.0	-6.1	-10.4	6.4
CCN(CC)CCN1C(=O)C(=O)/C(=C(/O)c2c(C)[nH]c(C(=O)OC)c2C)C1c1ccc(OC)cc1 (stereo unspecified)	0.2	2.6	2.6	1.5	-2.2	-1.2
Cc1nc(NC(=O)c2ccc(Br)o2)ccc1Br	0.2	2.0	-4.5	15.8*	5.5	-0.4
NC(=O)CC[C@H](NC(=O)c1ccc(F)cc1)C(=O)OCC(=O)Nc1ccc(N2CCOCC2)cc1	0.5	-4.3	-11.8	24.2*	1.8	-1.7
CCCN(C(=O)Cc1c(C(=O)O)n(C)c2ccccc12)c1cccc(C)c1	1.2	7.5	-0.9	-4.4	2.3	-5.5
COc1cccc(NC(=O)CN(C)C(=O)CC2CCCCC2)c1	2.9	3.4	-10.1	6.3	-0.2	1.9
O=[N+]([O-])c1ccc(O)c(/C=N/n2cnnc2)c1	3.0	2.2	9.5	4.9	5.3	1.7
CC(C)C[C@H]1CNC(=O)C(=O)N1C[C@H]1CCCN1C[C@H](CC(C)C)N1C[C@H](Cc2ccccc2)N(CCc2ccccc2)C(=O)C1=O	0.4	-3.0	-20.3	5.6	-5.9	-1.7
CCOC(=O)/C=c1\s/c(=C(\C#N)C(N)=O)n(-c2ccccc2)c1=O	2.7	-3.0	-6.7	0.1	7.4	4.1
Cc1cc(/C=N/n2cnnc2)c(C)n1-c1ccc(OCc2ccc(Cl)cc2Cl)cc1	2.8	36.5*	47.3*	-12.1	-14.8	-4.8
O=c1c(-c2ccco2)[n+]([O-])c2ccccc2n1OCc1c(F)cccc1F	4.7	-14.8	-12.7	0.5	19.2*	8.8
CCN(CC(=O)Nc1c(F)cccc1F)C(=O)/C=C/c1cn(Cc2ccccc2)nc1-c1cccnc1	1.9	27.2*	7.4	1.4	-6.3	-3.2
CCOC(=O)C(=CN=C(N)Nc1nc2ccccc2o1)C(=O)OCC	0.2	-5.7	-1.6	20.5*	-4.1	-1.9
CS(=O)(=O)N(CC(=O)N1CCCCCC1)c1cccc([N+](=O)[O-])c1	0.6	-8.8	-6.1	-4.1	18.4*	-1.9
CC(=O)c1c(C)[nH]c(C(=O)CN2C(=O)NC(C)(c3ccc(C)cc3)C2=O)c1C (stereo unspecified)	35.5*	19.2	-0.7	6.9	-8.3	46.4*
SMILES	CHRM4 agonist	CHRM5 antagonist	CHRM4 antagonist	CHRM4 PAM	CHRM5 PAM	M5 ag
Cc1nn(-c2ccccc2)c(Cl)c1CN(C(=O)CCl)c1ccc(Cl)cc1	-2.0	24.3	41.7*	-33.3	-16.8	-5.6
COc1ccccc1-c1sc2ccccc2c1-c1ccc(OCCN2CCCCC2)cc1	7.8	-4.2	1.1	-2.3	0.2	-0.9
CC[N+](CC)(CC)CCC(O)(c1ccccc1)C1CCCCC1 (stereo unspecified)	1.7	98.7*	98.7*	-17.9	-18.0	-1.1
CC(C)C[C@H]1CNC(=S)N1CC1CCN(CCC23CC4CC(CC(C4)C2)C3)CC1	3.1	49.2*	66.6*	-16.1	-19.5	-3.4
O=C(NN1C(=O)C2C(c3ccccc3)C=CC(c3ccccc3)C2C1=O)c1cccc(Br)c1 (stereo unspecified)	20.3	36.9*	15.7	-17.4	-20.3	-7.4
CCN(CC)C(=O)CSc1nnc(-c2ccccn2)n1-c1ccccc1OC	1.8	-13.6	30.6*	19.6	11.1	1.6
NC(=S)NNC(=O)C12CC3CC(CC(C3)C1)C2	42.2*	5.3	9.7	-9.2	1.0	6.4
CCCCN(C(=O)CCC(=O)Nc1cc(C)on1)C(C(=O)NC1CCCC1)c1ccc(F)cc1 (stereo unspecified)	0.9	-13.0	-2.8	-2.6	19.6*	-1.2
C[C@H](CO)N1C[C@H](C)[C@@H](CN(C)C(=O)Nc2ccc3c(c2)OCO3)Oc2c(NC(=O)Nc3ccc4c(c3)OCO4)cccc2C1=O	21.4	22.7	26.9*	-6.7	-24.5	2.2
O=C(C(=O)N1CCN(c2ccccc2)CC1)c1ccco1	2.1	1.6	-0.5	7.1	-0.4	-0.5
Cc1ccccc1CNC(=O)c1csc([C@@H]2C[C@H](O)[C@@H](CO)O2)n1	0.8	4.1	-16.0	3.3	-2.6	0.8
Cc1ccc2c(c1)N(CCC(=O)NCCCN1CCCC1)C(=O)C(C)O2 (stereo unspecified)	1.2	8.1	-6.3	-5.6	0.9	-5.2
CCCCn1cc(C(=O)c2cc(Br)ccc2O)cc(C#N)c1=O	8.9	29.0*	14.7	1.9	-12.3	1.1
CCOC(=O)C1=NN(c2ccc(OC)cc2)C2C(=O)N(c3ccccc3OC)C(=O)C12 (stereo unspecified)	2.0	4.2	9.9	-10.8	1.5	5.5
Cc1cc(-c2csc(NC(=O)c3ccc(C#N)cc3)n2)c(C)n1Cc1ccco1	1.3	6.7	15.3	24.7*	6.5	2.9
